# Published values of several laboratories.
# Each line is one published result; the experiments were not run side by side.
# Target: Rho-associated protein kinase 2 (ROCK2, Homo sapiens, UniProt O75116)
Compound,read-out,technique,tested at,remaining binding
CC(C)(C)c1ccc(-c2nc(CBr)nn2-c2cccc(O)c2)cc1,cell-free assay,competition with immobilised ligand,10 µM,58%
Cc1cnc(Nc2ccc(C(=O)N3CCC(N4CCCC4)CC3)cc2)nc1-c1cc2ccccc2s1,binding,competition with immobilised ligand,1 µM,11%
C[C@@H]1CN(c2ccc3ncc(-c4ccc5[nH]nc(C6CC6)c5c4)n3n2)C[C@H](C)O1,binding,competition with immobilised ligand,0.5 µM,21%
N#CC1(c2ccccn2)CCN(Cc2cc(C(=O)N3CCCC3)c(=O)n3ccccc23)CC1,cell-free assay,competition with immobilised ligand,1 µM,72%
O=C(NCC1CCOCC1)c1n[nH]cc1NC(=O)c1c(F)cccc1F,binding,competition with immobilised ligand,1 µM,64%
CN(CCCC(F)(F)F)c1nccc(-c2cnn3ncccc23)n1,binding,,1 µM,100%
O=C(NCCCC1CCCCC1)c1ccc(CNC(=O)c2cnn(-c3ccccc3)c2C(F)(F)F)cc1,cell-free assay,competition with immobilised ligand,0.1 µM,100%
C[C@@H]1CCN(c2nccc(-c3cnn4ncccc34)n2)C1,binding,,1 µM,98%
CN(C)C(=O)Cn1cc(-c2nc(C3(c4ccc(-c5cnc(N)nc5)cc4)CC3)no2)cn1,cell-free assay,competition with immobilised ligand,1 µM,89%
c1cnn2ncc(-c3ccnc(N4CCC45COC5)n3)c2c1,binding,,1 µM,70%
O=C(c1ccc(Nc2ncc(Cl)c(-c3cc4ccccc4s3)n2)cc1)N1CCC(N2CCCC2)CC1,binding,competition with immobilised ligand,1 µM,7.2%
C[C@@H](c1cccc(C#N)c1)n1cc(Cl)cc(C(N)=O)c1=N,cell-free assay,competition with immobilised ligand,1 µM,90%
N[C@H]1CCN(c2nccc(-c3cnn4ncccc34)n2)C1,binding,,1 µM,100%
COc1cnc(Nc2cccc(S(N)(=O)=O)c2)nc1N1CCN(c2ccccc2)CC1,binding,competition with immobilised ligand,1 µM,90%
COCCOc1nc(-c2ccc(Cl)nc2)nc2c1CN(C(=O)c1ncn3ccccc13)CC2,cell-free assay,competition with immobilised ligand,0.1 µM,76%
Nc1ncc2c(n1)-c1c([nH]c3ccc(C#CC4CC4)cc13)CCCC2,binding,competition with immobilised ligand,1 µM,75%
